ChEMBL document CHEMBL1146380, “Synthesis, antimicrobial activity, and QSAR studies of furan-3-carboxamides” (2007)
In brackets after ≈: the same amount, converted by molar mass. Activity calls are given as the source filed them. The calls are words filed in the database; no cut-off is given here.

Experiments:
Klebsiella pneumoniae = assay: Antimicrobial activity against Klebsiella pneumoniae ATCC 1003 by broth microdilution method; assay type: functional
Summary of the method: (§1)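 Bacteria grown overnight on Mueller–Hinton agar. Colonies were suspended in saline to McFarland turbidity (about 10^8 cfu/mL), diluted 1:100 in saline, then 1:20 in Mueller–Hinton broth, giving 5 · 10^4 cfu/mL per well. DMSO-dissolved compound was tested in twofold dilutions from 320 to 1.25 at 35 °C for 24 h. MIC was the lowest concentration with no visible turbidity (M7-A4). Bactericidal concentration was read by subculturing clear wells on Mueller–Hinton agar.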

Rhizopus arrhizus = assay: Antimicrobial activity against Rhizopus oryzae isolate by broth microdilution method; assay type: functional
Prototheca zopfii = assay: Antimicrobial activity against Prototheca zopfii by broth microdilution method; assay type: functional
Summary of the method: (§2)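 Organism grown on potato dextrose agar, with turbidity-standardized inoculum in RPMI 1640 broth (M27-A2). DMSO-dissolved compound was tested in twofold dilutions from 320 to 1.25 at 35 °C, incubated up to 72 h, in duplicate. MIC was the lowest concentration with no visible growth. Cidal concentration was read by subculturing 20 µL from clear wells on Sabouraud dextrose agar, incubated for the same period.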

Staphylococcus aureus = assay: Antimicrobial activity against Staphylococcus aureus ATCC 25923 by broth microdilution method; assay type: functional; summary of the method: as §1
Aspergillus niger = assay: Antimicrobial activity against Aspergillus niger isolate by broth microdilution method; assay type: functional
Saccharomyces cerevisiae = assay: Antimicrobial activity against Saccharomyces cerevisiae ATCC 2601 by broth microdilution method; assay type: functional; summary of the method: as §2
Nakaseomyces glabratus = assay: Antimicrobial activity against Candida glabrata […] by broth microdilution method; assay type: functional
Summary of the method: (§3)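 Yeasts grown on potato dextrose agar. Inoculum was standardized by McFarland turbidity as for bacteria, into RPMI 1640 broth (M27-A2). DMSO-dissolved compound was tested in twofold dilutions from 320 to 1.25 at 35 °C for 24 h, in duplicate. MIC was the lowest concentration completely inhibiting visible growth. Fungicidal concentration was read by subculturing 20 µL from clear wells on Sabouraud dextrose agar at 35 °C.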

Pseudomonas aeruginosa = assay: Antimicrobial activity against Pseudomonas aeruginosa ATCC 27853 by broth microdilution method; assay type: functional; summary of the method: as §1
[1] = test system: Salmonella enterica subsp. enterica serovar Setubal; assay: (§4) Antimicrobial activity against Salmonella setubal ATCC 19196 by broth microdilution method; assay type: functional; summary of the method: as §1
[2] = as §4; assay type: functional, Salmonella enterica subsp. enterica serovar Setubal; conditions: Salmonella enterica; summary of the method: as §1
Scedosporium boydii = assay: Antimicrobial activity against Pseudallescheria boydii isolate by broth microdilution method; assay type: functional
Candida dubliniensis = assay: Antimicrobial activity against Candida dubliniensis CBS 7987 by broth microdilution method; assay type: functional; summary of the method: as §3
Aspergillus terreus = assay: Antimicrobial activity against Aspergillus terreus isolate by broth microdilution method; assay type: functional
Sporothrix schenckii = assay: Antimicrobial activity against Sporothrix schenckii ATCC 1146 by broth microdilution method; assay type: functional
Escherichia coli = assay: Antimicrobial activity against Escherichia coli ATCC 25922 by broth microdilution method; assay type: functional; summary of the method: as §1
Aspergillus flavus = assay: Antimicrobial activity against Aspergillus flavus isolate by broth microdilution method; assay type: functional
Aspergillus fumigatus = assay: Antimicrobial activity against Aspergillus fumigatus isolate by broth microdilution method; assay type: functional
Candida albicans = assay: Antimicrobial activity against Candida albicans ATCC 44373 by broth microdilution method; assay type: functional; summary of the method: as §3
Fusarium solani = assay: Antimicrobial activity against Fusarium solani isolate by broth microdilution method; assay type: functional
[3] = test system: Cryptococcus deneoformans; assay: Antimicrobial activity against Cryptococcus neoformans var.neoformans serotype D ATCC 28952 by broth microdilution method; assay type: functional; summary of the method: as §2

Compound	MIC (Klebsiella pneumoniae)	MIC (Rhizopus arrhizus)	MIC (Prototheca zopfii)	MIC (Staphylococcus aureus)	Activity (Aspergillus niger)	MIC (Saccharomyces cerevisiae)	Activity (Pseudomonas aeruginosa)	MIC (Pseudomonas aeruginosa)	Activity [1]	MIC [2]	MFC (Scedosporium boydii)	MIC (Scedosporium boydii)	Activity (Aspergillus terreus)	MIC (Aspergillus terreus)	MIC (Sporothrix schenckii)	MIC (Escherichia coli)	Activity (Aspergillus flavus)	Activity (Fusarium solani)	MIC (Fusarium solani)	MIC [3]	further results
O=C(NCCC1CCN(Cc2ccccc2)CC1)c1ccoc1	160 µg/mL (≈ 512 µM)	320 µg/mL (≈ 1020 µM)	320 µg/mL (≈ 1020 µM)	40 µg/mL (≈ 128 µM)	inactive	80 µg/mL (≈ 256 µM)	inactive	20 µg/mL (≈ 64 µM)	inactive	320 µg/mL (≈ 1020 µM)	80 µg/mL (≈ 256 µM)	40 µg/mL (≈ 128 µM)	inactive	320 µg/mL (≈ 1020 µM)	20 µg/mL (≈ 64 µM)	160 µg/mL (≈ 512 µM)	inactive	inactive	320 µg/mL (≈ 1020 µM)	320 µg/mL (≈ 1020 µM)	MBC (Klebsiella pneumoniae; read-out: MFC): 320 µg/mL (≈ 1020 µM); Activity (Rhizopus arrhizus): inactive; MFC (Prototheca zopfii): 320 µg/mL (≈ 1020 µM); MBC (Staphylococcus aureus; read-out: MFC): 160 µg/mL (≈ 512 µM); MIC (Aspergillus niger): 320 µg/mL (≈ 1020 µM); MFC (Saccharomyces cerevisiae): 160 µg/mL (≈ 512 µM); MFC (Nakaseomyces glabratus): 320 µg/mL (≈ 1020 µM); MIC (Nakaseomyces glabratus): 320 µg/mL (≈ 1020 µM); MFC (Candida dubliniensis): 160 µg/mL (≈ 512 µM); MIC (Candida dubliniensis): 160 µg/mL (≈ 512 µM); Activity (Sporothrix schenckii): inactive; MBC (Escherichia coli): 320 µg/mL (≈ 1020 µM); MIC (Aspergillus flavus): 320 µg/mL (≈ 1020 µM); Activity (Aspergillus fumigatus): inactive; MIC (Aspergillus fumigatus): 320 µg/mL (≈ 1020 µM); MFC (Candida albicans): 320 µg/mL (≈ 1020 µM); MIC (Candida albicans): 160 µg/mL (≈ 512 µM); Activity [3]: inactive
Cc1ccc(S(=O)(=O)NNC(=O)c2ccoc2)cc1	320 µg/mL (≈ 1140 µM)	320 µg/mL (≈ 1140 µM)	320 µg/mL (≈ 1140 µM)	320 µg/mL (≈ 1140 µM)	inactive	160 µg/mL (≈ 571 µM)	–	160 µg/mL (≈ 571 µM)	inactive	320 µg/mL (≈ 1140 µM)	160 µg/mL (≈ 571 µM)	160 µg/mL (≈ 571 µM)	inactive	320 µg/mL (≈ 1140 µM)	160 µg/mL (≈ 571 µM)	320 µg/mL (≈ 1140 µM)	inactive	inactive	320 µg/mL (≈ 1140 µM)	320 µg/mL (≈ 1140 µM)	Activity (Klebsiella pneumoniae): inactive; Activity (Rhizopus arrhizus): inactive; Activity (Prototheca zopfii): inactive; Activity (Staphylococcus aureus): inactive; MFC (Saccharomyces cerevisiae): 320 µg/mL (≈ 1140 µM); Activity (Nakaseomyces glabratus): inactive; MBC (Pseudomonas aeruginosa): 320 µg/mL (≈ 1140 µM); Activity (Candida dubliniensis): inactive; Activity (Sporothrix schenckii): inactive; Activity (Escherichia coli): inactive; MIC (Aspergillus flavus): 320 µg/mL (≈ 1140 µM); MFC (Aspergillus fumigatus): 320 µg/mL (≈ 1140 µM); MIC (Aspergillus fumigatus): 320 µg/mL (≈ 1140 µM); Activity (Candida albicans): inactive; MFC [3]: 320 µg/mL (≈ 1140 µM)
O=C(NCc1ccccn1)c1ccoc1	320 µg/mL (≈ 1580 µM)	320 µg/mL (≈ 1580 µM)	320 µg/mL (≈ 1580 µM)	320 µg/mL (≈ 1580 µM)	inactive	–	inactive	320 µg/mL (≈ 1580 µM)	inactive	320 µg/mL (≈ 1580 µM)	320 µg/mL (≈ 1580 µM)	320 µg/mL (≈ 1580 µM)	inactive	320 µg/mL (≈ 1580 µM)	320 µg/mL (≈ 1580 µM)	320 µg/mL (≈ 1580 µM)	–	inactive	320 µg/mL (≈ 1580 µM)	320 µg/mL (≈ 1580 µM)	Activity (Klebsiella pneumoniae): inactive; Activity (Rhizopus arrhizus): inactive; Activity (Prototheca zopfii): inactive; Activity (Staphylococcus aureus): inactive; Activity (Saccharomyces cerevisiae): inactive; Activity (Nakaseomyces glabratus): inactive; Activity (Candida dubliniensis): inactive; Activity (Sporothrix schenckii): inactive; Activity (Escherichia coli): inactive; MFC (Aspergillus flavus): 320 µg/mL (≈ 1580 µM); MIC (Aspergillus flavus): 320 µg/mL (≈ 1580 µM); Activity (Aspergillus fumigatus): inactive; Activity (Candida albicans): inactive; Activity [3]: inactive
CN(C)C(=O)c1ccoc1	320 µg/mL (≈ 2300 µM)	320 µg/mL (≈ 2300 µM)	320 µg/mL (≈ 2300 µM)	320 µg/mL (≈ 2300 µM)	inactive	inactive	inactive	320 µg/mL (≈ 2300 µM)	inactive	320 µg/mL (≈ 2300 µM)	320 µg/mL (≈ 2300 µM)	160 µg/mL (≈ 1150 µM)	inactive	–	160 µg/mL (≈ 1150 µM)	–	inactive	inactive	–	320 µg/mL (≈ 2300 µM)	Activity (Klebsiella pneumoniae): inactive; MFC (Rhizopus arrhizus): 320 µg/mL (≈ 2300 µM); Activity (Prototheca zopfii): inactive; Activity (Staphylococcus aureus): inactive; MIC (Aspergillus niger): 320 µg/mL (≈ 2300 µM); Activity (Nakaseomyces glabratus): inactive; Activity (Candida dubliniensis): inactive; MFC (Sporothrix schenckii): 320 µg/mL (≈ 2300 µM); Activity (Escherichia coli): inactive; Activity (Aspergillus fumigatus): inactive; Activity (Candida albicans): inactive; Activity [3]: inactive
O=C(NCc1cccnc1)c1ccoc1	320 µg/mL (≈ 1580 µM)	320 µg/mL (≈ 1580 µM)	160 µg/mL (≈ 791 µM)	320 µg/mL (≈ 1580 µM)	–	320 µg/mL (≈ 1580 µM)	inactive	320 µg/mL (≈ 1580 µM)	inactive	320 µg/mL (≈ 1580 µM)	160 µg/mL (≈ 791 µM)	160 µg/mL (≈ 791 µM)	inactive	320 µg/mL (≈ 1580 µM)	320 µg/mL (≈ 1580 µM)	320 µg/mL (≈ 1580 µM)	inactive	inactive	320 µg/mL (≈ 1580 µM)	160 µg/mL (≈ 791 µM)	Activity (Klebsiella pneumoniae): inactive; MFC (Rhizopus arrhizus): 320 µg/mL (≈ 1580 µM); MFC (Prototheca zopfii): 160 µg/mL (≈ 791 µM); Activity (Staphylococcus aureus): inactive; MFC (Aspergillus niger): 320 µg/mL (≈ 1580 µM); MIC (Aspergillus niger): 320 µg/mL (≈ 1580 µM); MFC (Saccharomyces cerevisiae): 320 µg/mL (≈ 1580 µM); Activity (Nakaseomyces glabratus): inactive; Activity (Candida dubliniensis): inactive; MIC (Candida dubliniensis): 320 µg/mL (≈ 1580 µM); MFC (Sporothrix schenckii): 320 µg/mL (≈ 1580 µM); Activity (Escherichia coli): inactive; MFC (Aspergillus fumigatus): 320 µg/mL (≈ 1580 µM); MIC (Aspergillus fumigatus): 320 µg/mL (≈ 1580 µM); Activity (Candida albicans): inactive; MFC [3]: 320 µg/mL (≈ 1580 µM)
